In ChEMBL document CHEMBL4765317, “Novel bacterial topoisomerase inhibitors derived from isomannide” (Eur J Med Chem, 2020):
Values after ≈ are worked out from the molar mass of the structure shown.

Key:
[1] = target: CYP3A4 (Homo sapiens, UniProt P08684); assay: Inhibition of human liver microsome CYP3A4 at 10 uM in presence of NADPH incubated for 10 to 30 mins by LC-MS-MS analysis; values are per cent of control; settings: human liver microsomes
[2] = test system: Staphylococcus aureus; assay: Antibacterial activity against Staphylococcus aureus ATCC 29213 assessed as reduction in bacterial growth by CLSI based broth microdilution method; assay type: functional
[3] = test system: Staphylococcus aureus; assay: Antibacterial activity against Fluoroquinolone-resistant Staphylococcus aureus assessed as reduction in bacterial growth by CLSI based broth microdilution method; assay type: functional
[4] = Inhibition of Staphylococcus aureus topoisomerase IV using kDNA as substrate incubated for 30 mins by gel electrophoresis analysis; settings: read-out: IC50
[5] = test system: Enterococcus faecium; assay: Antibacterial activity against Vancomycin-resistant Enterococcus faecium LSI-3340 assessed as reduction in bacterial growth by CLSI based broth microdilution method; assay type: functional
[6] = test system: Staphylococcus aureus; assay: Antibacterial activity against Staphylococcus aureus harboring DNA gyrase D83N mutant assessed as reduction in bacterial growth by CLSI based broth microdilution method; assay type: functional
Summary of the method: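 MIC against an isogenic NBTI-resistant daughter strain carrying a D83N substitution in DNA gyrase, originally selected under NBTI pressure from multidrug-resistant MRSA isolate 3527. CLSI broth microdilution was used, with values in µg/mL.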

[7] = Cytotoxicity against human HepaRG assessed as reduction in cell viability at 10 uM incubated for 24 hrs by Cell-Titer Glo assay; assay type: cell-based; settings: HepaRG cells, read-out: INH
Summary of the method: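 ATP-based viability read-out in HepaRG cells over a five-point concentration series (0.01, 0.1, 1, 10, 100 µM). Results are given as % cytotoxicity at each concentration.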

[8] = test system: Staphylococcus aureus; assay: Antibacterial activity against Staphylococcus aureus 3527 assessed as reduction in bacterial growth by CLSI based broth microdilution method; assay type: functional
Summary of the method: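 Host is a multidrug-resistant MRSA clinical isolate (formerly 1095), the parent of an isogenic D83N gyrase mutant. MIC was read by CLSI broth microdilution and reported in µg/mL.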

[9] = test system: Staphylococcus aureus; assay: Antibacterial activity against methicillin-resistant Staphylococcus aureus DRL-3161 assessed as reduction in bacterial growth by CLSI based broth microdilution method; assay type: functional
[10] = target: CYP2C9 (Homo sapiens, UniProt P11712); assay: Inhibition of human liver microsome CYP2C9 at 10 uM in presence of NADPH incubated for 10 to 30 mins by LC-MS-MS analysis; assay type: ADME; settings: human liver microsomes, time 10-30 min
[11] = target: Sodium channel protein type 2 subunit alpha (Homo sapiens) (UniProt Q99250); assay: Inhibition of recombinant human full length Nav1.2 expressed in CHO-K1 cells at 100 uM by manual patch clamp assay relative to control; assay type: cell-based
Summary of the method: (§1)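 Off-target screen against a panel of 44 receptors, enzymes and transporters, run in duplicate at a single 100 µM concentration. Results are given as % inhibition. No concentration-response follow-up was done.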

[12] = Permeability across apical to basolateral side in human Caco2 cells at 10 uM by LC-MS/MS analysis; assay type: ADME, cell-based; settings: Caco-2, read-out: permeability
[13] = target: Voltage-gated inwardly rectifying potassium channel KCNH2 (Homo sapiens, UniProt Q12809); assay: Inhibition of human ERG
[14] = target: CYP1A2 (Homo sapiens, UniProt P05177); assay: Inhibition of human liver microsome CYP1A2 at 10 uM in presence of NADPH incubated for 10 to 30 mins by LC-MS-MS analysis; assay type: ADME; settings: human liver microsomes, time 10-30 min
[15] = test system: Staphylococcus aureus; assay: Potency index, ratio of MIC90 of ciprofloxacin to MIC90 of compound for antibacterial activity against Fluoroquinolone-resistant Staphylococcus aureus assessed as reduction in bacterial growth by CLSI based broth microdilution method; assay type: functional
[16] = Aqueous solubility of compound at 100 uM incubated for 90 mins by LC-MS/MS analysis; assay type: physicochemical; settings: buffer
Summary of the method: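 Kinetic solubility measured in buffered aqueous solution at pH 7.4.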

[17] = target: Sodium-dependent dopamine transporter (Homo sapiens) (UniProt Q01959); assay: Inhibition of recombinant human full length Dopamine transporter expressed in CHO-S cells at 100 uM in presence of [125I]-RTI-55 incubated for 180 mins by scintillation counting method relative to control; assay type: cell-based
Summary of the method: as §1

[18] = target: CYP2D6 (Homo sapiens, UniProt P10635); assay: Inhibition of human liver microsome CYP2D6 at 10 uM in presence of NADPH incubated for 10 to 30 mins by LC-MS-MS analysis; assay type: ADME; settings: human liver microsomes, time 10-30 min
[19] = target: 5-hydroxytryptamine receptor 2B (Homo sapiens) (UniProt P41595); assay: Inhibition of recombinant human full length 5HT2B expressed in CHO-K1 cells at 100 uM incubated for 30 mins by TR-FRET assay relative to control; assay type: cell-based
Summary of the method: as §1

[20] = Permeability across basolateral to apical side in human Caco2 cells at 10 uM by LC-MS/MS analysis; assay type: ADME, cell-based; settings: Caco-2, read-out: permeability
[21] = target: Nav1.5 (late current) (Homo sapiens, UniProt Q14524); assay: Inhibition of recombinant human Nav1.5 late expressed in human HEK293 cells at 30 uM in presence of ATXII by automated Qpatch clamp assay relative to control; assay type: ADME, cell-based; settings: HEK293 cells expressing recombinant human Nav1.5
Summary of the method: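 Part of an eight-assay CiPA panel run on a QPatch HT automated patch clamp at 3, 30 and 100 µM, in duplicate. The test compound came from a 30 mM DMSO stock. Data were filtered for seal quality, seal drop and current amplitude, and reported as mean percent inhibition.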

[22] = test system: Enterococcus faecalis; assay: Antibacterial activity against Enterococcus faecalis ATCC 29212 assessed as reduction in bacterial growth by CLSI based broth microdilution method; assay type: functional
[23] = target: Sodium channel protein type 5 subunit alpha (Homo sapiens, UniProt Q14524); assay: Activation of recombinant human Nav1.5 late expressed in human HEK293 cells assessed as activation of late current at 3 uM by automated Qpatch clamp assay relative to control; assay type: ADME, cell-based; settings: hek293, 3 µM
Summary of the method: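 Part of an eight-assay CiPA panel run in duplicate on an automated QPatch HT patch-clamp system at 3, 30 and 100 µM. Test compound came from a 30 mM DMSO stock. Records were filtered for seal quality, seal drop and current amplitude, and mean percent values are reported.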

[24] = target: Histamine H2 receptor (Homo sapiens) (UniProt P25021); assay: Inhibition of recombinant human full length histamine H2 receptor expressed in CHO-K1 cells using [125I] Aminopotentidine as […] at 100 uM incubated for 120 mins by scintillation counting method relative to control; assay type: cell-based
Summary of the method: as §1

[25] = test system: Streptococcus pneumoniae; assay: Antibacterial activity against penicillin-resistant Streptococcus pneumoniae LSI-4246 assessed as reduction in bacterial growth by CLSI based broth microdilution method; assay type: functional

Sequence of CYP1A2 (P05177 whole entry): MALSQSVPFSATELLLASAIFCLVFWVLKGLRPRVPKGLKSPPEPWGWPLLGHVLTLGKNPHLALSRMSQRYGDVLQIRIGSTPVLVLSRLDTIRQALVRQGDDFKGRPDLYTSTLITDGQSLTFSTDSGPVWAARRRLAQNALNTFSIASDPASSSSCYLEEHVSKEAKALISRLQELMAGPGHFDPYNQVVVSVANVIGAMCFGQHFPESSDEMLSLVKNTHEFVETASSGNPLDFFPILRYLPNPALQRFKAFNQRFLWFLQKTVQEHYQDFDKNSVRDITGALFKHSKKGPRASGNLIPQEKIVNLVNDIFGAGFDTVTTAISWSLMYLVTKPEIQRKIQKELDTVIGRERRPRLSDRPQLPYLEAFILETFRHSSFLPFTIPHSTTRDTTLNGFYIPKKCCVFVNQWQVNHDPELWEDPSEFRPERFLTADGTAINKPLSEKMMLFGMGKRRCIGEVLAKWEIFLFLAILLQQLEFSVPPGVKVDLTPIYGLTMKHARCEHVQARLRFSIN
Sequence of Sodium-dependent dopamine transporter (Homo sapiens) (Q01959 whole entry): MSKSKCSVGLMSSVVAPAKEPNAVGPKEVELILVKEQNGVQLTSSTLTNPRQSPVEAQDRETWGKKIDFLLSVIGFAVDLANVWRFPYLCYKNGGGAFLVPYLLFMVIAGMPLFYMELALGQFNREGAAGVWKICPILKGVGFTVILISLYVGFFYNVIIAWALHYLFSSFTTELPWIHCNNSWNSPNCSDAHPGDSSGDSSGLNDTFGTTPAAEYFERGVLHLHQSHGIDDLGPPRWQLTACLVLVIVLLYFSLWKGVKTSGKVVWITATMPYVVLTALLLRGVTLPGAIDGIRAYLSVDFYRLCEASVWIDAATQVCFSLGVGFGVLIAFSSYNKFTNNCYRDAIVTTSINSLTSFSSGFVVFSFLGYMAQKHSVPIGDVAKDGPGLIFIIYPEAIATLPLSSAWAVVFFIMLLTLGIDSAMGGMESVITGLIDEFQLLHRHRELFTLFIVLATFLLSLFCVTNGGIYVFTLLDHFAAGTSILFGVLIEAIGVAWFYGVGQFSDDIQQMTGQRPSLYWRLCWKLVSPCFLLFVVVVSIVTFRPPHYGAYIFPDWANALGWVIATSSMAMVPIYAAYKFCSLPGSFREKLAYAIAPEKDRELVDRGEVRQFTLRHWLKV
Sequence of Sodium channel protein type 2 subunit alpha (Homo sapiens) (Q99250 whole entry, looked up): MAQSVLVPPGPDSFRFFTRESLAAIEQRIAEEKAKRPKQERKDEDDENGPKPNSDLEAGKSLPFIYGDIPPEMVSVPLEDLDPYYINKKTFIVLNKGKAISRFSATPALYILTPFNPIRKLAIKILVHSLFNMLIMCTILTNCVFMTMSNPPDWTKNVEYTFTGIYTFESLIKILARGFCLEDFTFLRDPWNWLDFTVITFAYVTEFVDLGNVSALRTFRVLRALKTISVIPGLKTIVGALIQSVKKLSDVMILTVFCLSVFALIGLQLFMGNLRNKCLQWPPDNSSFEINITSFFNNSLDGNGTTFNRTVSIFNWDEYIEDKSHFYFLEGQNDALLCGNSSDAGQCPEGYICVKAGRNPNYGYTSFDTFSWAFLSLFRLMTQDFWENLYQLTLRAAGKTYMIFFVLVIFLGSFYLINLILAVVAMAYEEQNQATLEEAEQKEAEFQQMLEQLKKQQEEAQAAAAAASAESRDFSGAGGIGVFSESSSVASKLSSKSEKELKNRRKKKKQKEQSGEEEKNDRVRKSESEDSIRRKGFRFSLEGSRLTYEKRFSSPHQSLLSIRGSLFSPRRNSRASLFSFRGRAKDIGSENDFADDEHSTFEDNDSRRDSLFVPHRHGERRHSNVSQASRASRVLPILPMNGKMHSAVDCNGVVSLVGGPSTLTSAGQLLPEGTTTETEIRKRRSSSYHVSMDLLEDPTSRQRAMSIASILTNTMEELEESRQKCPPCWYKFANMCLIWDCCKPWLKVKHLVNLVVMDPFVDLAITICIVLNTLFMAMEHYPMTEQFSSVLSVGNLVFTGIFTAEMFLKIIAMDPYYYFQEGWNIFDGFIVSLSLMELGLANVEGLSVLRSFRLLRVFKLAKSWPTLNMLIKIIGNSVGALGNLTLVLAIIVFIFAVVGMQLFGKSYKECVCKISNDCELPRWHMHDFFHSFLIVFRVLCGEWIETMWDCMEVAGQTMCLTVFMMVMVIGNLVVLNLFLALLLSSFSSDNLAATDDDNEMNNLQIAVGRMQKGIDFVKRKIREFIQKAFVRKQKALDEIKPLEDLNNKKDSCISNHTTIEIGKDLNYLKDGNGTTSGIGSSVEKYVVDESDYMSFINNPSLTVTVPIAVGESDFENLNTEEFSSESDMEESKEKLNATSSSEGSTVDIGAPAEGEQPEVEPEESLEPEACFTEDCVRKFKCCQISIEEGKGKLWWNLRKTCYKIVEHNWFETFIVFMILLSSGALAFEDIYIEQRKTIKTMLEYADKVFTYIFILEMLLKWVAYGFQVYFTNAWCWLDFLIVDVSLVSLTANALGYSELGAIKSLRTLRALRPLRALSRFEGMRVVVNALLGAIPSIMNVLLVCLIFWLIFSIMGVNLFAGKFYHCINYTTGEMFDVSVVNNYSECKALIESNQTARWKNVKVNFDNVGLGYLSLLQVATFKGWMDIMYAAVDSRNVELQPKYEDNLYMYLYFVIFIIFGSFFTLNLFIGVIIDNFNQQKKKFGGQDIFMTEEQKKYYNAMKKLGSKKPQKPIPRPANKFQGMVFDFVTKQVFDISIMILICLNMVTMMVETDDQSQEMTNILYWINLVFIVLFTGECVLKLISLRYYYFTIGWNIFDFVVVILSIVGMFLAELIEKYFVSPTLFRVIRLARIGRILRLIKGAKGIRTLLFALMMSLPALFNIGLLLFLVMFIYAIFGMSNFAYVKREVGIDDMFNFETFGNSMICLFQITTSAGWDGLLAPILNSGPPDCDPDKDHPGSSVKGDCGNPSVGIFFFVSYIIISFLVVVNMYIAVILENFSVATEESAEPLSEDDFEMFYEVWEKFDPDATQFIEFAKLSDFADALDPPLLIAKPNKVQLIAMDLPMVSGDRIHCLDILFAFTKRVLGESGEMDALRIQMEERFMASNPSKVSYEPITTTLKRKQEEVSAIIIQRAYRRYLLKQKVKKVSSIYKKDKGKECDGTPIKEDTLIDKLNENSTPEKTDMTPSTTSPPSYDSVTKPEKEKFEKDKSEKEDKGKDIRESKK
Sequence of CYP2D6 (P10635 whole entry): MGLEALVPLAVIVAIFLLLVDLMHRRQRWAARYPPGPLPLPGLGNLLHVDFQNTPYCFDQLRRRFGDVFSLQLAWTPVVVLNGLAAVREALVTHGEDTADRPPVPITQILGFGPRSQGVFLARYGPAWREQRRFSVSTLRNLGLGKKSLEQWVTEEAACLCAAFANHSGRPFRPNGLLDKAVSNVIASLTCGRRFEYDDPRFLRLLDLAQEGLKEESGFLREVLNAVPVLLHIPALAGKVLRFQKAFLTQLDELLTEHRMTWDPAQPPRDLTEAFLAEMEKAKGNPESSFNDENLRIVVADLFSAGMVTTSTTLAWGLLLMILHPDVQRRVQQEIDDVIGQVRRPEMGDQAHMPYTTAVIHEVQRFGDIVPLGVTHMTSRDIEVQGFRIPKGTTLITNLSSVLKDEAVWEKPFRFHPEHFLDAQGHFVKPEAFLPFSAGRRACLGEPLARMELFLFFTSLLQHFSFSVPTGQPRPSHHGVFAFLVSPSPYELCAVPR
Sequence of Voltage-gated inwardly rectifying potassium channel KCNH2 (Q12809 whole entry): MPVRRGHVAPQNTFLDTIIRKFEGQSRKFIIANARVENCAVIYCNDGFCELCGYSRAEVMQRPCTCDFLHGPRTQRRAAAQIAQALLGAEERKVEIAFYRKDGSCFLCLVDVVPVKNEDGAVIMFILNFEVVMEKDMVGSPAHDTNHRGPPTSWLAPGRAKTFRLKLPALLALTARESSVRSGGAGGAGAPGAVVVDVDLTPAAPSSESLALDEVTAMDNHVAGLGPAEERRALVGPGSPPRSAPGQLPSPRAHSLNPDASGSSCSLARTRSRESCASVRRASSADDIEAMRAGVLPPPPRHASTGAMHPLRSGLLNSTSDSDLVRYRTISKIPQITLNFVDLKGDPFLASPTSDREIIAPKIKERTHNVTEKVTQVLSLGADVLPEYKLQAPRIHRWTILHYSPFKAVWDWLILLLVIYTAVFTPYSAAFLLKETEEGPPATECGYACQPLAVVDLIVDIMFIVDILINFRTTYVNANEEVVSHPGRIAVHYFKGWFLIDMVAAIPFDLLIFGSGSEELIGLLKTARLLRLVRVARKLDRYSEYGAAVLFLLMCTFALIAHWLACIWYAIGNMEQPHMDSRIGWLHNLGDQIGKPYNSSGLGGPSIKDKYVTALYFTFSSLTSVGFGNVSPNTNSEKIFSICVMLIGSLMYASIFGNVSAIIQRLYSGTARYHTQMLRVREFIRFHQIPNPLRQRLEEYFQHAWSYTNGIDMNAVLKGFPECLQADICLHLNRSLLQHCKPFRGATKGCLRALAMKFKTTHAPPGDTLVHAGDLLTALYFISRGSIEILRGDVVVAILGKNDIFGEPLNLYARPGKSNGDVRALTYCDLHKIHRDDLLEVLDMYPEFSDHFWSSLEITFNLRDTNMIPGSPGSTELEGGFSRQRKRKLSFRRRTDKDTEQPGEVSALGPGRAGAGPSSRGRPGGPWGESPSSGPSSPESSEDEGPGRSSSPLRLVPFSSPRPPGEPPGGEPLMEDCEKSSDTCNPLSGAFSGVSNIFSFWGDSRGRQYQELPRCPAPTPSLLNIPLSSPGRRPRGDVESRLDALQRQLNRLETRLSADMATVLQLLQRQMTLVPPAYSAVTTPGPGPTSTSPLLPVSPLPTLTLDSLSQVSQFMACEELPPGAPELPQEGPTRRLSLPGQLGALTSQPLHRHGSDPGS

## COc1ccc2ncc(F)c(CC[C@@]3(O)CO[C@@H]4[C@@H](NCc5cc6c(cn5)OCCO6)CO[C@@H]43)c2n1
[1]
  residual activity at 10 µM: 49.5%
[2]
  MIC: 1 µg/mL (≈ 2.01 µM)
[3]
  MIC90: 2 µg/mL (≈ 4.01 µM)
[4]
  IC50: 7.4 µM
[5]
  MIC: 0.25 µg/mL (≈ 0.501 µM)
[6]
  MIC: 2 µg/mL (≈ 4.01 µM)
[7]
  cytotoxicity at 24 h, 10 µM: 8%
[8]
  MIC: 2 µg/mL (≈ 4.01 µM)
[9]
  MIC: 1 µg/mL (≈ 2.01 µM)
[10]
  inhibition at 10 µM: < 50%
[11]
  inhibition: 78%
[12]
  Papp A→B at 10 µM: 10.8 ×10⁻⁶ cm/s
[13]
  IC50: 66 µM
[14]
  inhibition at 10 µM: < 50%
[15]
  Ratio: 16
[16]
  solubility at […], 100 µM: 76.2 µM (≈ 38 µg/mL)
[17]
  inhibition: 96%
[18]
  inhibition at 10 µM: < 50%
[19]
  inhibition: 95%
[20]
  Papp B→A at 10 µM: 85.3 ×10⁻⁶ cm/s
[21]
  inhibition at 30 µM: 19.1%
[22]
  MIC: 2 µg/mL (≈ 4.01 µM)
[23]
  Activity: 3.4%
[24]
  inhibition: 51%
[25]
  MIC: ≤ 0.12 µg/mL
